{
  "source": "ChEMBL document CHEMBL3997811",
  "key": {"[1]": {"test_system": "Matrix protein 2 (Influenza A virus (A/Udorn/307/1972(H3N2))), P0DOF8 [S31N]", "experiment": "Inhibition of Influenza A virus amantadine-resistant M2 proton channel S31N mutant expressed in Xenopus laevis oocyte at 100 uM at pH 5.5 after 2 mins by two-electrode patch clamp assay relative to control", "procedure,_shortened": "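Xenopus laevis oocytes microinjected with RNA for AM2-WT or AM2-S31N; channel activated at pH 5.5; two-electrode voltage clamp current recorded after 2 min exposure to 100 μM compound; expressed as percent current inhibition; three repeats on different oocytes, mean reported.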"}, "[2]": {"experiment": "(§1) Antiviral activity against amantadine-resistant Influenza A virus A/California/07/2009 (H1N1) expressing M2 proton channel S31N mutant infected in MDCK cells harboring ST6Gal1 gene assessed as reduction in plaque formation at 10 uM measured after 2 days post infection by crystal violet staining based assay relative to control", "format": "functional", "set-up": "scale not given: the % may be the effect or the level left", "procedure,_shortened": "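ST6Gal I-expressing MDCK monolayers infected with ~100 pfu in DMEM/0.5% BSA, 1 h at 4 °C then 1 h at 37 °C; inoculum removed, PBS wash, overlay of DMEM with 1.2% Avicel and NAT (2.0 μg/mL) containing compound at 10 μM; 2-day incubation; plaque formation expressed as percent of DMSO control.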"}, "[3]": {"test_system": "Influenza A virus (A/California/07/2009(H1N1))", "experiment": "as §1, with “up to 30” for “at 10”, “based” for “based assay relative to control”", "format": "functional, cell-based"}, "[4]": {"test_system": "Influenza A virus (A/California/07/2009(H1N1))", "experiment": "(§2) Antiviral activity against amantadine-resistant Influenza A virus A/California/07/2009 (H1N1) expressing M2 proton channel S31N mutant infected in MDCK cells harboring ST6Gal1 gene assessed as reduction in plaque formation measured after 2 days post infection by crystal violet staining based", "format": "functional, cell-based"}, "[5]": {"experiment": "Antiviral activity against amantadine/oseltamivir-resistant Influenza A virus A/Washington/29/2009 (H1N1) expressing AM2-S31N/neuraminidase-H275Y mutant infected in MDCK cells harboring ST6Gal1 gene assessed as reduction in plaque formation measured after 2 days post infection by crystal violet staining based", "format": "functional, cell-based"}, "Influenza A virus": {"test_system": "Influenza A virus", "experiment": "Antiviral activity against multidrug-resistant Influenza A virus A/Switzerland/9715293/2013 (H3N2) expressing M2 proton channel S31N mutant infected in MDCK cells harboring ST6Gal1 gene assessed as reduction in plaque formation measured after 2 days post infection by crystal violet staining based", "format": "functional, cell-based"}, "[6]": {"experiment": "as §2", "format": "functional, cell-based"}},
  "note": "The source made the active and inactive calls. The calls are words filed in the database; no cut-off is given here.",
  "data": [
    {"smiles": "NC(=O)c1ccc(-c2cc(CNC34CC5CC(CC(C5)C3)C4)no2)cc1", "values": [
      {"measurement": "inhibition", "setting": "[1]", "result": 47.4, "unit": "%"},
      {"measurement": "Activity", "setting": "[2]", "result": 57.1, "unit": "%"}
    ]},
    {"smiles": "CS(=O)(=O)c1ccccc1-c1cc(CNC23CC4CC(CC(C4)C2)C3)no1", "values": [
      {"measurement": "inhibition", "setting": "[1]", "result": 9.8, "unit": "%"},
      {"measurement": "Activity", "setting": "[2]", "result": 110, "unit": "%"}
    ]},
    {"smiles": "c1ccc(-c2ccc(-c3cc(CNC45CC6CC(CC(C6)C4)C5)no3)cc2)cc1", "values": [
      {"measurement": "inhibition", "setting": "[1]", "result": 45.6, "unit": "%"},
      {"measurement": "Activity", "setting": "[2]", "result": 36, "unit": "%"}
    ]},
    {"smiles": "COC(=O)c1ccc(-c2cc(CNC34CC5CC(CC(C5)C3)C4)no2)cc1", "values": [
      {"measurement": "inhibition", "setting": "[1]", "result": 73.6, "unit": "%"},
      {"measurement": "Activity", "setting": "[2]", "result": 24.1, "unit": "%"}
    ]},
    {"smiles": "N#Cc1ccc(-c2cc(CNC34CC5CC(CC(C5)C3)C4)no2)cc1", "values": [
      {"measurement": "inhibition", "setting": "[1]", "result": 72.2, "unit": "%"},
      {"measurement": "Activity", "setting": "[2]", "result": 28, "unit": "%"}
    ]},
    {"smiles": "OC12CC3CC(C1)CC(NCc1cc(-c4cc(Cl)sc4Cl)on1)(C3)C2", "values": [
      {"measurement": "inhibition", "setting": "[1]", "result": 89.9, "unit": "%"},
      {"measurement": "Activity", "setting": "[2]", "result": 13.7, "unit": "%"},
      {"measurement": "Activity", "setting": "[3]", "result": "inactive"}
    ]},
    {"smiles": "CSc1cccc(-c2cc(CNC34CC5CC(CC(C5)C3)C4)no2)c1", "values": [
      {"measurement": "inhibition", "setting": "[1]", "result": 69.6, "unit": "%"},
      {"measurement": "Activity", "setting": "[2]", "result": 56.3, "unit": "%"}
    ]},
    {"smiles": "Clc1ccc(-c2cc(CNC34CC5CC(CC(C5)C3)C4)no2)s1", "values": [
      {"measurement": "inhibition", "setting": "[1]", "result": 78.8, "unit": "%"},
      {"measurement": "Activity", "setting": "[2]", "result": 0, "unit": "%"},
      {"measurement": "Activity", "setting": "[4]", "result": "Dose-dependent effect"},
      {"measurement": "EC50", "setting": "[5]", "result": 0.2, "unit": "µM"},
      {"measurement": "EC50", "setting": "Influenza A virus", "result": 0.2, "unit": "µM"}
    ]},
    {"smiles": "CSc1ccccc1-c1cc(CNC23CC4CC(CC(O)(C4)C2)C3)no1", "values": [
      {"measurement": "inhibition", "setting": "[1]", "result": 90.6, "unit": "%"},
      {"measurement": "Activity", "setting": "[2]", "result": 9.2, "unit": "%"},
      {"measurement": "EC50", "setting": "[6]", "result": 1.2, "unit": "µM"},
      {"measurement": "Activity", "setting": "[4]", "result": "Dose-dependent effect"}
    ]},
    {"smiles": "COc1ccccc1-c1cc(CNC23CC4CC(CC(C4)C2)C3)no1", "values": [
      {"measurement": "inhibition", "setting": "[1]", "result": 51.8, "unit": "%"},
      {"measurement": "Activity", "setting": "[2]", "result": 62.1, "unit": "%"}
    ]},
    {"smiles": "CN(C)c1ccc(-c2cc(CNC34CC5CC(CC(C5)C3)C4)no2)cc1", "values": [
      {"measurement": "inhibition", "setting": "[1]", "result": 83.2, "unit": "%"},
      {"measurement": "Activity", "setting": "[2]", "result": 35.7, "unit": "%"}
    ]},
    {"smiles": "COc1ccc(-c2cc(CNC34CC5CC(CC(C5)C3)C4)no2)cn1", "values": [
      {"measurement": "inhibition", "setting": "[1]", "result": 58, "unit": "%"},
      {"measurement": "Activity", "setting": "[2]", "result": 21.7, "unit": "%"}
    ]},
    {"smiles": "Oc1ccccc1-c1cc(CNC23CC4CC(CC(C4)C2)C3)no1", "values": [
      {"measurement": "inhibition", "setting": "[1]", "result": 71.5, "unit": "%"},
      {"measurement": "Activity", "setting": "[2]", "result": 3.4, "unit": "%"},
      {"measurement": "EC50", "setting": "[6]", "result": 0.5, "unit": "µM"},
      {"measurement": "Activity", "setting": "[4]", "result": "Dose-dependent effect"}
    ]},
    {"smiles": "c1cncc(-c2cc(CNC34CC5CC(CC(C5)C3)C4)no2)c1", "values": [
      {"measurement": "inhibition", "setting": "[1]", "result": 53, "unit": "%"},
      {"measurement": "Activity", "setting": "[2]", "result": 105.5, "unit": "%"}
    ]},
    {"smiles": "OC12CC3CC(C1)CC(NCc1cc(-c4ccccc4Cl)on1)(C3)C2", "values": [
      {"measurement": "inhibition", "setting": "[1]", "result": 87.1, "unit": "%"},
      {"measurement": "Activity", "setting": "[2]", "result": 8.3, "unit": "%"},
      {"measurement": "EC50", "setting": "[6]", "result": 0.9, "unit": "µM"},
      {"measurement": "Activity", "setting": "[4]", "result": "Dose-dependent effect"}
    ]},
    {"smiles": "FC(F)(F)Oc1cccc(-c2cc(CNC34CC5CC(CC(C5)C3)C4)no2)c1", "values": [
      {"measurement": "inhibition", "setting": "[1]", "result": 56.7, "unit": "%"},
      {"measurement": "Activity", "setting": "[2]", "result": 72.7, "unit": "%"}
    ]},
    {"smiles": "Clc1cc(-c2cc(CNC34CC5CC(CC(C5)C3)C4)no2)cs1", "values": [
      {"measurement": "inhibition", "setting": "[1]", "result": 87.9, "unit": "%"},
      {"measurement": "Activity", "setting": "[2]", "result": 10.9, "unit": "%"}
    ]},
    {"smiles": "Clc1cc(-c2cc(CNC34CC5CC(CC(C5)C3)C4)no2)c(Cl)s1", "values": [
      {"measurement": "inhibition", "setting": "[1]", "result": 87.7, "unit": "%"},
      {"measurement": "Activity", "setting": "[2]", "result": 10.1, "unit": "%"}
    ]},
    {"smiles": "c1ccc2c(-c3cc(CNC45CC6CC(CC(C6)C4)C5)no3)cccc2c1", "values": [
      {"measurement": "inhibition", "setting": "[1]", "result": 56.8, "unit": "%"},
      {"measurement": "Activity", "setting": "[2]", "result": 36.1, "unit": "%"}
    ]},
    {"smiles": "c1ccc(-c2cc(CNC34CC5CC(CC(C5)C3)C4)no2)cc1", "values": [
      {"measurement": "Activity", "setting": "[2]", "result": 13.5, "unit": "%"},
      {"measurement": "EC50", "setting": "[6]", "result": 0.3, "unit": "µM"},
      {"measurement": "Activity", "setting": "[4]", "result": "Dose-dependent effect"}
    ]},
    {"smiles": "COc1sccc1-c1cc(CNC23CC4CC(CC(C4)C2)C3)no1", "values": [
      {"measurement": "inhibition", "setting": "[1]", "result": 94.2, "unit": "%"},
      {"measurement": "Activity", "setting": "[2]", "result": 7.2, "unit": "%"}
    ]}
  ]
}
